Test results reported in ChEMBL document CHEMBL2062435, “Synthesis and in vitro antibacterial activity of gemifloxacin derivatives containing a substituted benzyloxime moiety” (2012).

Legend:
Type in all cases: functional
[1] = tested on: Staphylococcus epidermidis; test: Antimicrobial activity against extended spectrum beta-lactamases-producing methicillin-sensitive Staphylococcus epidermidis 10-11 after 18-24 hrs by two-fold serial dilution method
Outline: (§1)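 Agar-medium twofold serial dilution against Gram-positive and Gram-negative strains; MIC taken as the lowest compound concentration giving complete inhibition of bacterial growth after incubation at 35 °C for 18-24 h.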

Escherichia coli [2] = test: Antimicrobial activity against Escherichia coli 10-2 after 18-24 hrs by two-fold serial dilution method; outline: as §1
Pseudomonas aeruginosa [3] = test: Antimicrobial activity against extended spectrum beta-lactamases-producing Pseudomonas aeruginosa 10-18 after 18-24 hrs by two-fold serial dilution method; outline: as §1
Enterococcus faecalis [4] = test: Antimicrobial activity against Enterococcus faecalis 10-6 after 18-24 hrs by two-fold serial dilution method; outline: as §1
Staphylococcus aureus [5] = test: Antimicrobial activity against extended spectrum beta-lactamases-producing methicillin-resistant Staphylococcus aureus 10-15 after 18-24 hrs by two-fold serial dilution method
Outline: (§2)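 Agar twofold serial dilution MIC against clinical isolates. MIC was taken as the lowest concentration giving complete inhibition of bacterial growth after incubation at 35 °C for 18-24 h.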

Escherichia coli [6] = test: Antimicrobial activity against Escherichia coli 10-1 after 18-24 hrs by two-fold serial dilution method; outline: as §1
[7] = tested on: Staphylococcus epidermidis; test: Antimicrobial activity against extended spectrum beta-lactamases-producing methicillin-resistant Staphylococcus epidermidis 10-10 after 18-24 hrs by two-fold serial dilution method; outline: as §2
Escherichia coli [8] = test: Antimicrobial activity against extended spectrum beta-lactamases-producing Escherichia coli 10-2 after 18-24 hrs by two-fold serial dilution method; outline: as §1
Klebsiella pneumoniae [9] = test: Antimicrobial activity against Klebsiella pneumoniae 10-4 after 18-24 hrs by two-fold serial dilution method; outline: as §1
Pseudomonas aeruginosa [10] = test: Antimicrobial activity against Pseudomonas aeruginosa 10-12 after 18-24 hrs by two-fold serial dilution method; outline: as §1
Escherichia coli [11] = test: Antimicrobial activity against extended spectrum beta-lactamases-producing Escherichia coli 10-4 after 18-24 hrs by two-fold serial dilution method; outline: as §1
Enterococcus faecium [12] = test: Antimicrobial activity against Enterococcus faecium 10-5 after 18-24 hrs by two-fold serial dilution method; outline: as §1
Klebsiella pneumoniae [13] = test: Antimicrobial activity against Klebsiella pneumoniae 10-3 after 18-24 hrs by two-fold serial dilution method; outline: as §1
[14] = tested on: Staphylococcus epidermidis; test: Antimicrobial activity against extended spectrum beta-lactamases-producing methicillin-sensitive Staphylococcus epidermidis 10-13 after 18-24 hrs by two-fold serial dilution method; outline: as §1
Staphylococcus aureus [15] = test: Antimicrobial activity against Staphylococcus aureus ATCC […] after 18-24 hrs by two-fold serial dilution method; outline: as §1
Staphylococcus aureus [16] = test: Antimicrobial activity against extended spectrum beta-lactamases-producing methicillin-sensitive Staphylococcus aureus 10-14 after 18-24 hrs by two-fold serial dilution method; outline: as §1
Enterococcus faecalis [17] = test: Antimicrobial activity against Enterococcus faecalis 10-5 after 18-24 hrs by two-fold serial dilution method; outline: as §1
Enterococcus faecium [18] = test: Antimicrobial activity against Enterococcus faecium 10-9 after 18-24 hrs by two-fold serial dilution method; outline: as §1
[19] = tested on: Staphylococcus epidermidis; test: Antimicrobial activity against extended spectrum beta-lactamases-producing methicillin-sensitive Staphylococcus epidermidis 10-15 after 18-24 hrs by two-fold serial dilution method; outline: as §1
Klebsiella pneumoniae [20] = test: Antimicrobial activity against extended spectrum beta-lactamases-producing Klebsiella pneumoniae 10-2 after 18-24 hrs by two-fold serial dilution method; outline: as §1
Streptococcus pneumoniae [21] = test: Antimicrobial activity against extended spectrum beta-lactamases-producing Streptococcus pneumoniae 10-1 after 18-24 hrs by two-fold serial dilution method; outline: as §1
Klebsiella pneumoniae [22] = test: Antimicrobial activity against extended spectrum beta-lactamases-producing Klebsiella pneumoniae 10-1 after 18-24 hrs by two-fold serial dilution method; outline: as §1
Pseudomonas aeruginosa [23] = test: Antimicrobial activity against extended spectrum beta-lactamases-producing Pseudomonas aeruginosa 10-20 after 18-24 hrs by two-fold serial dilution method; outline: as §1
Enterococcus faecalis [24] = test: Antimicrobial activity against Enterococcus faecalis 10-7 after 18-24 hrs by two-fold serial dilution method; outline: as §1
Pseudomonas aeruginosa [25] = test: Antimicrobial activity against extended spectrum beta-lactamases-producing Pseudomonas aeruginosa 10-5 after 18-24 hrs by two-fold serial dilution method; outline: as §1
Streptococcus pneumoniae [26] = test: Antimicrobial activity against extended spectrum beta-lactamases-producing Streptococcus pneumoniae 10-4 after 18-24 hrs by two-fold serial dilution method; outline: as §1
Escherichia coli [27] = test: Antimicrobial activity against Escherichia coli ATCC 25922 after 18-24 hrs by two-fold serial dilution method; outline: as §1
Pseudomonas aeruginosa [28] = test: Antimicrobial activity against extended spectrum beta-lactamases-producing Pseudomonas aeruginosa 10-9 after 18-24 hrs by two-fold serial dilution method; outline: as §1
Klebsiella pneumoniae [29] = test: Antimicrobial activity against extended spectrum beta-lactamases-producing Klebsiella pneumoniae 10-3 after 18-24 hrs by two-fold serial dilution method; outline: as §1
Pseudomonas aeruginosa [30] = test: Antimicrobial activity against extended spectrum beta-lactamases-producing Pseudomonas aeruginosa 10-15 after 18-24 hrs by two-fold serial dilution method; outline: as §1
Klebsiella pneumoniae [31] = test: Antimicrobial activity against Klebsiella pneumoniae 10-2 after 18-24 hrs by two-fold serial dilution method; outline: as §1
Staphylococcus aureus [32] = test: Antimicrobial activity against extended spectrum beta-lactamases-producing methicillin-resistant Staphylococcus aureus 10-11 after 18-24 hrs by two-fold serial dilution method; outline: as §2
[33] = tested on: Staphylococcus epidermidis; test: Antimicrobial activity against extended spectrum beta-lactamases-producing methicillin-resistant Staphylococcus epidermidis 10-13 after 18-24 hrs by two-fold serial dilution method; outline: as §2
Escherichia coli [34] = test: Antimicrobial activity against extended spectrum beta-lactamases-producing Escherichia coli 10-3 after 18-24 hrs by two-fold serial dilution method; outline: as §1
Staphylococcus aureus [35] = test: Antimicrobial activity against extended spectrum beta-lactamases-producing methicillin-sensitive Staphylococcus aureus 10-13 after 18-24 hrs by two-fold serial dilution method; outline: as §1
Escherichia coli [36] = test: Antimicrobial activity against Escherichia coli 10-3 after 18-24 hrs by two-fold serial dilution method; outline: as §1

SMILES | MIC [1] [µg/mL] | MIC (Escherichia coli [2]) [µg/mL] | MIC (Pseudomonas aeruginosa [3]) [µg/mL] | MIC (Enterococcus faecalis [4]) [µg/mL] | MIC (Staphylococcus aureus [5]) [µg/mL] | MIC (Escherichia coli [6]) [µg/mL] | MIC [7] [µg/mL] | MIC (Escherichia coli [8]) [µg/mL] | MIC (Klebsiella pneumoniae [9]) [µg/mL] | MIC (Pseudomonas aeruginosa [10]) [µg/mL] | MIC (Escherichia coli [11]) [µg/mL] | MIC (Enterococcus faecium [12]) [µg/mL] | MIC (Klebsiella pneumoniae [13]) [µg/mL] | MIC [14] [µg/mL] | MIC (Staphylococcus aureus [15]) [µg/mL] | MIC (Staphylococcus aureus [16]) [µg/mL] | MIC (Enterococcus faecalis [17]) [µg/mL] | MIC (Enterococcus faecium [18]) [µg/mL] | MIC [19] [µg/mL] | MIC (Klebsiella pneumoniae [20]) [µg/mL] | further results
COc1ccc(CO/N=C2\CN(c3nc4c(cc3F)c(=O)c(C(=O)O)cn4C3CC3)CC2CN)c(Cl)c1OC.CS(=O)(=O)O (racemic) | 0.25 | 32 | 16 | 4 | 0.25 | > 128 | 0.5 | > 128 | > 128 | 16 | 4 | 4 | 8 | 0.03 | 0.008 | 0.015 | 0.25 | 4 | 1 | > 128 | MIC (Streptococcus pneumoniae [21]): 0.5 µg/mL; MIC (Klebsiella pneumoniae [22]): > 128 µg/mL; MIC (Pseudomonas aeruginosa [23]): 16 µg/mL; MIC (Enterococcus faecalis [24]): 2 µg/mL; MIC (Pseudomonas aeruginosa [25]): 16 µg/mL; MIC (Streptococcus pneumoniae [26]): 0.06 µg/mL; MIC (Escherichia coli [27]): 0.25 µg/mL; MIC (Pseudomonas aeruginosa [28]): 8 µg/mL; MIC (Klebsiella pneumoniae [29]): > 128 µg/mL; MIC (Pseudomonas aeruginosa [30]): 32 µg/mL; MIC (Klebsiella pneumoniae [31]): > 128 µg/mL; MIC (Staphylococcus aureus [32]): 1 µg/mL; MIC [33]: 0.5 µg/mL; MIC (Escherichia coli [34]): > 128 µg/mL; MIC (Staphylococcus aureus [35]): 0.015 µg/mL; MIC (Escherichia coli [36]): 16 µg/mL
CS(=O)(=O)O.NCC1CN(c2nc3c(cc2F)c(=O)c(C(=O)O)cn3C2CC2)C/C1=N\OCc1cc2c(cc1Cl)OCO2 (racemic) | 0.25 | 16 | 16 | 8 | 1 | > 128 | 2 | 128 | 128 | 8 | 8 | 8 | 8 | 8 | 0.015 | 0.06 | 1 | 8 | 2 | > 128 | MIC (Streptococcus pneumoniae [21]): 0.5 µg/mL; MIC (Klebsiella pneumoniae [22]): > 128 µg/mL; MIC (Pseudomonas aeruginosa [23]): 4 µg/mL; MIC (Enterococcus faecalis [24]): 4 µg/mL; MIC (Pseudomonas aeruginosa [25]): 8 µg/mL; MIC (Streptococcus pneumoniae [26]): 2 µg/mL; MIC (Escherichia coli [27]): 0.25 µg/mL; MIC (Pseudomonas aeruginosa [28]): 8 µg/mL; MIC (Klebsiella pneumoniae [29]): > 128 µg/mL; MIC (Pseudomonas aeruginosa [30]): 32 µg/mL; MIC (Klebsiella pneumoniae [31]): > 128 µg/mL; MIC (Staphylococcus aureus [32]): 2 µg/mL; MIC [33]: 2 µg/mL; MIC (Escherichia coli [34]): > 128 µg/mL; MIC (Staphylococcus aureus [35]): 0.03 µg/mL; MIC (Escherichia coli [36]): 16 µg/mL
CS(=O)(=O)O.Cc1ccc(CO/N=C2\CN(c3nc4c(cc3F)c(=O)c(C(=O)O)cn4C3CC3)CC2CN)cc1C (racemic) | 0.25 | 8 | 16 | 4 | 0.25 | 64 | 1 | > 128 | > 128 | 4 | 8 | 8 | 8 | 8 | 0.008 | < 0.008 | 0.5 | 8 | 1 | > 128 | MIC (Streptococcus pneumoniae [21]): 0.125 µg/mL; MIC (Klebsiella pneumoniae [22]): > 128 µg/mL; MIC (Pseudomonas aeruginosa [23]): 8 µg/mL; MIC (Enterococcus faecalis [24]): 4 µg/mL; MIC (Pseudomonas aeruginosa [25]): 4 µg/mL; MIC (Streptococcus pneumoniae [26]): 0.5 µg/mL; MIC (Escherichia coli [27]): 0.015 µg/mL; MIC (Pseudomonas aeruginosa [28]): 4 µg/mL; MIC (Klebsiella pneumoniae [29]): > 128 µg/mL; MIC (Pseudomonas aeruginosa [30]): 8 µg/mL; MIC (Klebsiella pneumoniae [31]): > 128 µg/mL; MIC (Staphylococcus aureus [32]): 2 µg/mL; MIC [33]: 1 µg/mL; MIC (Escherichia coli [34]): > 128 µg/mL; MIC (Staphylococcus aureus [35]): 0.06 µg/mL; MIC (Escherichia coli [36]): 8 µg/mL
COc1cc(CO/N=C2\CN(c3nc4c(cc3F)c(=O)c(C(=O)O)cn4C3CC3)CC2CN)ccc1OC(F)F.CS(=O)(=O)O (racemic) | 0.25 | 16 | 16 | 8 | 0.5 | > 128 | 2 | > 128 | > 128 | 8 | 8 | 8 | 8 | 8 | 0.008 | 0.03 | 2 | 16 | 4 | > 128 | MIC (Streptococcus pneumoniae [21]): 0.25 µg/mL; MIC (Klebsiella pneumoniae [22]): > 128 µg/mL; MIC (Pseudomonas aeruginosa [23]): 8 µg/mL; MIC (Enterococcus faecalis [24]): 4 µg/mL; MIC (Pseudomonas aeruginosa [25]): 8 µg/mL; MIC (Streptococcus pneumoniae [26]): 2 µg/mL; MIC (Escherichia coli [27]): 0.06 µg/mL; MIC (Pseudomonas aeruginosa [28]): 8 µg/mL; MIC (Klebsiella pneumoniae [29]): > 128 µg/mL; MIC (Pseudomonas aeruginosa [30]): 32 µg/mL; MIC (Klebsiella pneumoniae [31]): > 128 µg/mL; MIC (Staphylococcus aureus [32]): 2 µg/mL; MIC [33]: 4 µg/mL; MIC (Escherichia coli [34]): > 128 µg/mL; MIC (Staphylococcus aureus [35]): 0.06 µg/mL; MIC (Escherichia coli [36]): 16 µg/mL
CS(=O)(=O)O.NCC1CN(c2nc3c(cc2F)c(=O)c(C(=O)O)cn3C2CC2)C/C1=N\OCc1ccc2c(c1)OCCO2 (racemic) | 0.5 | 4 | 4 | 4 | 0.5 | 16 | 0.5 | > 128 | 128 | 2 | 2 | 8 | 32 | 2 | 0.06 | 0.06 | 0.5 | 8 | 0.5 | > 128 | MIC (Streptococcus pneumoniae [21]): 0.5 µg/mL; MIC (Klebsiella pneumoniae [22]): > 128 µg/mL; MIC (Pseudomonas aeruginosa [23]): 2 µg/mL; MIC (Enterococcus faecalis [24]): 1 µg/mL; MIC (Pseudomonas aeruginosa [25]): 2 µg/mL; MIC (Streptococcus pneumoniae [26]): 2 µg/mL; MIC (Escherichia coli [27]): 0.25 µg/mL; MIC (Pseudomonas aeruginosa [28]): 2 µg/mL; MIC (Klebsiella pneumoniae [29]): 4 µg/mL; MIC (Pseudomonas aeruginosa [30]): 2 µg/mL; MIC (Klebsiella pneumoniae [31]): 16 µg/mL; MIC (Staphylococcus aureus [32]): 1 µg/mL; MIC [33]: 0.5 µg/mL; MIC (Escherichia coli [34]): > 128 µg/mL; MIC (Staphylococcus aureus [35]): 0.06 µg/mL; MIC (Escherichia coli [36]): 4 µg/mL
